Results from ChEMBL document CHEMBL3286282, “Synthesis and antiproliferative activity of novobiocin analogues as potential hsp90 inhibitors” (Eur J Med Chem, 2014).
Active and inactive are the calls of the source. No cut-off for these calls is given here.

Columns and labels:
[1] = Retardation factor of the compound using c-hexane/AcOEt at ratio of 6:4 as solvent system; type: physicochemical
MCF7 [2] = test: Antiproliferative activity against ER-positive human MCF7 cells assessed as cell viability at 0.1 mM after 72 hrs by MTT assay; type: functional; details: MCF7, 72 h, read-out: Activity
Procedure, shortened: (§1)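 MCF-7 (ER-positive) cells in DMEM with 2 mM L-glutamine, penicillin/streptomycin and 10% charcoal-treated FCS, seeded at 2500-5000 cells/well. Drugs added 24 h later in serial dilutions from 10 mM DMSO stocks, then exposed 72 h. MTT (500 µg/mL) for 3 h at 37 °C, formazan dissolved in DMSO, A570 read minus A650. Sextuplicates, three experiments.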

[3] = Retardation factor of the compound using CH2Cl2/MeOH at ratio of 95:5 as solvent system; type: physicochemical
[4] = Retardation factor of the compound using Et2O/c-hexane at ratio of 8:2 as solvent system; type: physicochemical
RPMI-8226 = test: Growth inhibition of human RPMI8226 cells after 72 hrs by MTS assay; type: functional; details: RPMI-8226, 72 h
Procedure, shortened: (§2)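 Myeloma RPMI 8226 and LP-1 cells and prostate PC-3 cells, grown in RPMI 1640 with 2 mM L-glutamine and 10% heat-inactivated FBS, seeded at 2500-5000 cells/well. Drug dilutions added after 24 h. After 72 h, MTS reagent added and A492 read 2 or 3 h later. Run in triplicate, with each experiment done at least twice. GI50 taken relative to vehicle-treated cells.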

LP-1 = test: Growth inhibition of human LP-1 cells after 72 hrs by MTS assay; type: functional; details: LP-1, 72 h; procedure, shortened: as §2
PC-3 = test: Growth inhibition of human PC3 cells after 72 hrs by MTS assay; type: functional; details: PC-3, 72 h; procedure, shortened: as §2
MCF7 [5] = test: Cell cycle arrest in human MCF7 cells assessed as accumulation at subG1 phase at 100 uM after 48 hrs by flow cytometry (reference value: 5%); type: functional
Procedure, shortened: (§3)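 MCF-7 cells at 1.3 x 10^5 cells/mL exposed to 100 µM for 48 or 72 h, with DMSO control. Cells fixed in PBS/ethanol (30/70), then 10^4 cells incubated 30 min in PBS/0.2% Triton X-100/1 mM EDTA with propidium iodide (50 µg/mL) and RNase (0.5 mg/mL). Flow cytometry gave % cells per phase, with sub-G1 counted as apoptotic. Mean of two independent experiments.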

MCF7 [6] = test: Cell cycle arrest in human MCF7 cells assessed as accumulation at subG1 phase at 100 uM after 72 hrs by flow cytometry (reference value: 9.5%); type: functional; procedure, shortened: as §3
MCF7 [7] = test: Cell cycle arrest in human MCF7 cells assessed as accumulation at G0/G1 phase at 100 uM after 48 hrs by flow cytometry (reference value: 87%); type: functional; procedure, shortened: as §3
MCF7 [8] = test: Cell cycle arrest in human MCF7 cells assessed as accumulation at G0/G1 phase at 100 uM after 72 hrs by flow cytometry (reference value: 60.5%); type: functional; procedure, shortened: as §3
MCF7 [9] = test: Cell cycle arrest in human MCF7 cells assessed as accumulation at S phase at 100 uM after 48 hrs by flow cytometry (reference value: 6%); type: functional; procedure, shortened: as §3
MCF7 [10] = test: Cell cycle arrest in human MCF7 cells assessed as accumulation at S phase at 100 uM after 72 hrs by flow cytometry (reference value: 20.5%); type: functional; procedure, shortened: as §3
MCF7 [11] = test: Cell cycle arrest in human MCF7 cells assessed as accumulation at G2/M phase at 100 uM after 48 hrs by flow cytometry (reference value: 7%); type: functional; procedure, shortened: as §3
MCF7 [12] = test: Cell cycle arrest in human MCF7 cells assessed as accumulation at G2/M phase at 100 uM after 72 hrs by flow cytometry (reference value: 19%); type: functional; procedure, shortened: as §3
MCF7 [13] = test: Antiproliferative activity against human MCF7 cells assessed as inhibition of cell proliferation; type: functional, cell-based
MDA-MB-231 [14] = test: Antiproliferative activity against human MDA-MB-231 cells assessed as inhibition of cell proliferation; type: functional, cell-based
Caco-2 = test: Antiproliferative activity against human Caco2 cells assessed as inhibition of cell proliferation; type: functional, cell-based
IGROV-1 = test: Antiproliferative activity against human IGROV1 cells assessed as inhibition of cell proliferation; type: functional, cell-based
Ishikawa = test: Antiproliferative activity against human Ishikawa cells assessed as inhibition of cell proliferation; type: functional, cell-based
MCF7 [15] = test: Growth inhibition of ER-positive human MCF7 cells after 72 hrs by MTT assay; type: functional; details: MCF7, 72 h; procedure, shortened: as §1
MDA-MB-231 [16] = test: Growth inhibition of ER-negative human MDA-MB-231 cells after 72 hrs by MTT assay; type: functional; details: MDA-MB-231, 72 h
Procedure, shortened: (§4)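 ER-negative MDA-MB-231 cells and tamoxifen- or Faslodex-resistant MCF-7 cells, grown in DMEM with 10% charcoal-treated FCS and seeded at 2500-5000 cells/well. Drug serial dilutions added after 24 h from 10 mM DMSO stocks. After 72 h, MTT at 500 µg/mL for 3 h at 37 °C, then A570 read minus A650.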

[17] = Retardation factor of the compound using CH2Cl2/c-hexane at ratio of 9:1 as solvent system; type: physicochemical
[18] = Retardation factor of the compound using CH2Cl2/AcOEt at ratio of 9:1 as solvent system; type: physicochemical
[19] = Retardation factor of the compound using CH2Cl2 as solvent system; type: physicochemical
MCF7 [20] = test: Growth inhibition of Faslodex-resistant human MCF7 cells after 72 hrs by MTT assay; type: functional; details: MCF7, 72 h; procedure, shortened: as §4
[21] = biological target: Heat shock protein HSP 90-beta (Homo sapiens) (UniProt P08238); test: Inhibition of HSP90 in human MCF7 cells assessed as ER-alpha degradation at 100 uM after 24 hrs by western blot analysis; type: cell-based
Sequence of Heat shock protein HSP 90-beta (Homo sapiens) (P08238 whole entry): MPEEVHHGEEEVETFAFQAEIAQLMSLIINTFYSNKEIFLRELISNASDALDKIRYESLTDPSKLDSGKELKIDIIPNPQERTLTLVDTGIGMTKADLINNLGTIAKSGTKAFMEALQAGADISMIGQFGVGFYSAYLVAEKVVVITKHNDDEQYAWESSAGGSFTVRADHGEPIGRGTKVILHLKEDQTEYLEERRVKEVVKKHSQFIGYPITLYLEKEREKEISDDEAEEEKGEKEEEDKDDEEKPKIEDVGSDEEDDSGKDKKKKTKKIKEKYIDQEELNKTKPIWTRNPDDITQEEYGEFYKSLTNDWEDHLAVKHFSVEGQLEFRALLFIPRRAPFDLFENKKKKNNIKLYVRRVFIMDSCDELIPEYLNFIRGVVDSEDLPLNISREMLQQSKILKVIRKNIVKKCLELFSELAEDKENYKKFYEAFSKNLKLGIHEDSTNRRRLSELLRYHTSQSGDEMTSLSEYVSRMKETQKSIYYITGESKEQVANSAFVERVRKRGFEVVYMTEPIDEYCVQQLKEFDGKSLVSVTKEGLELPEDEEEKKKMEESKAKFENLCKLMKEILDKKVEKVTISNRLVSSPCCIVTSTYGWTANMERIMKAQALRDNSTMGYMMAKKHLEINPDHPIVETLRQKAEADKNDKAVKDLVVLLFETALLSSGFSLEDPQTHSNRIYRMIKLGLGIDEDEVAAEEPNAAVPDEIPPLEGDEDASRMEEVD
Procedure, shortened: (§5)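 MCF-7 cells grown to 50% confluence, exposed to 100 µM for 24 h with or without MG132 (5 µM). Lysed in Tris-HCl pH 7.5/NaCl/EGTA/Triton X-100 buffer with phosphatase and protease inhibitors. 20 µg protein run on SDS-PAGE. ERα probed with D12 monoclonal antibody (1 µg/mL, overnight 4 °C), detected by biotin/avidin-peroxidase. Nonspecific band used as loading control; DMSO as vehicle.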

[22] = biological target: Heat shock protein HSP 90-beta (Homo sapiens) (UniProt P08238); test: Inhibition of HSP90 in human MCF7 cells assessed as ER-alpha degradation at 100 uM after 24 hrs by western blot analysis in presence of proteasome inhibitor MG132; type: cell-based; procedure, shortened: as §5
[23] = biological target: Heat shock protein HSP 90-beta (Homo sapiens) (UniProt P08238); test: Inhibition of HSP90 in human MCF7 cells assessed as induction of Her2 degradation at 100 uM after 24 hrs by western blot analysis; type: cell-based
[24] = biological target: Heat shock protein HSP 90-beta (Homo sapiens) (UniProt P08238); test: Inhibition of HSP90 in human MCF7 cells assessed as induction of Raf degradation at 100 uM after 24 hrs by western blot analysis; type: cell-based
[25] = biological target: Heat shock protein HSP 90-beta (Homo sapiens) (UniProt P08238); test: Inhibition of HSP90 in human MCF7 cells assessed as induction of Cdk4 degradation at 100 uM after 24 hrs by western blot analysis; type: cell-based
MCF7 [26] = test: Ratio of novobiocin GI50 to compound GI50 for human MCF7 cells; type: functional
MCF7 [27] = test: Growth inhibition of tamoxifen-resistant human MCF7 cells after 72 hrs by MTT assay; type: functional; details: MCF7, 72 h; procedure, shortened: as §4

Question: What does the source list for Cc1c(O)ccc2c(OS(C)(=O)=O)c(NC(=O)c3ccc4c(c3)CCC(C)(C)O4)c(=O)oc12?
Answer: Rf [1]: 0.14; viability at 100 µM (MCF7 [2]): 61%

Question: For Cc1c(O)ccc2c(NCCN3CCOCC3)c(NC(=O)c3ccc4c(c3)CCC(C)(C)O4)c(=O)oc12, which Rf [3] is on record?
Answer: 0.2

Question: What about the viability at 100 µM (MCF7 [2]) of the same compound?
Answer: 87%

Question: Which Rf [4] does the source give for CC(=O)OC[C@H]1O[C@@H](Oc2ccc3c(N)c(NC(=O)c4ccc5c(c4)CCC(C)(C)O5)c(=O)oc3c2C)[C@H](OC(C)=O)[C@@H](OC(C)=O)[C@@H]1OC(C)=O here?
Answer: 0.17

Question: What about the viability at 100 µM (MCF7 [2]) of the same compound?
Answer: 71%

Question: Which results are given for COc1ccc(C(=O)Nc2cc3cc(Br)ccc3n(C)c2=O)cc1?
Answer: GI50 (RPMI-8226): 5 µM; GI50 (LP-1): 6.2 µM; GI50 (PC-3): 10 µM; Activity (MCF7 [5]): 29.5%; Activity (MCF7 [6]): 47%; Activity (MCF7 [7]): 34.81%; Activity (MCF7 [8]): 40.43%; Activity (MCF7 [9]): 17.14%; Activity (MCF7 [10]): 18.09%; Activity (MCF7 [11]): 48%; Activity (MCF7 [12]): 41.5%; IC50 (MCF7 [13]): 7 µM; IC50 (MDA-MB-231 [14]): 2 µM; IC50 (Caco-2): 8 µM; IC50 (IGROV-1): 5 µM; IC50 (Ishikawa): 2 µM; viability at 100 µM (MCF7 [2]): 10%; GI50 (MCF7 [15]): 7 µM; GI50 (MDA-MB-231 [16]): 2 µM

Question: For CO[C@@H]1[C@@H](OC(N)=O)[C@@H](O)[C@H](Oc2ccc3c(O)c(NC(=O)c4ccc(O)c(CC=C(C)C)c4)c(=O)oc3c2C)OC1(C)C [NOVOBIOCIN], which GI50 (MCF7 [15]) is on record?
Answer: 260 µM

Question: Which results are given for COc1c(C#Cc2ccccc2)cc2c(OS(=O)(=O)c3ccc(C)cc3)c(NC(=O)c3ccc4c(c3)CCC(C)(C)O4)c(=O)oc2c1C?
Answer: Rf [17]: 0.1; viability at 100 µM (MCF7 [2]): 90%

Question: Which Rf [18] does the source give for Cc1c(O)ccc2c(OS(=O)(=O)c3cccs3)c(NC(=O)c3ccc4c(c3)CCC(C)(C)O4)c(=O)oc12 here?
Answer: 0.23

Question: What about the viability at 100 µM (MCF7 [2]) of the same compound?
Answer: 62%

Question: For COc1ccc(C#Cc2cc3c(OS(=O)(=O)c4ccc(C)cc4)c(NC(=O)c4ccc5c(c4)CCC(C)(C)O5)c(=O)oc3c(C)c2OC)cc1, which Rf [19] is on record?
Answer: 0.2

Question: What about the viability at 100 µM (MCF7 [2]) of the same compound?
Answer: 89%

Question: With CC(=O)OC[C@H]1O[C@@H](Oc2ccc3c(OS(=O)(=O)c4ccc(C)cc4)c(NC(=O)c4ccc5c(c4)CCC(C)(C)O5)c(=O)oc3c2C)[C@H](OC(C)=O)[C@@H](OC(C)=O)[C@@H]1OC(C)=O as the compound, how does the GI50 (MCF7 [20]) read?
Answer: 25 µM

Question: And the GI50 (RPMI-8226)?
Answer: 2.5 µM

Question: What about the GI50 (LP-1) of the same compound?
Answer: 5 µM

Question: What about the GI50 (PC-3) of the same compound?
Answer: 25 µM

Question: What about the Activity (MCF7 [5]) of the same compound?
Answer: 13%

Question: What about the Activity (MCF7 [6]) of the same compound?
Answer: 27%

Question: And the Activity (MCF7 [7])?
Answer: 40%

Question: And the Activity (MCF7 [8])?
Answer: 30%

Question: What about the Activity (MCF7 [9]) of the same compound?
Answer: 5.5%

Question: And the Activity (MCF7 [10])?
Answer: 9.5%

Question: What about the Activity (MCF7 [11]) of the same compound?
Answer: 55%

Question: And the Activity (MCF7 [12])?
Answer: 60%

Question: What about the “ER-alpha degradation (active/inactive)” value [21] of the same compound?
Answer: Active

Question: And the inhibition [22]?
Answer: inactive

Question: What about the inhibition [23] of the same compound?
Answer: inactive

Question: What about the inhibition [24] of the same compound?
Answer: inactive

Question: What about the inhibition [25] of the same compound?
Answer: inactive

Question: And the Rf [4]?
Answer: 0.14

Question: What about the Ratio (MCF7 [26]) of the same compound?
Answer: 40

Question: What about the viability at 100 µM (MCF7 [2]) of the same compound?
Answer: 10%

Question: And the GI50 (MCF7 [15])?
Answer: 6 µM

Question: What about the GI50 (MDA-MB-231 [16]) of the same compound?
Answer: 10 µM

Question: What about the GI50 (MCF7 [27]) of the same compound?
Answer: 30 µM
